Legend:
[1] = target: T1, NADPH oxidase 4 (Homo sapiens, UniProt Q9NPH5); assay: Inhibition of human NOX4 overexpressed in T-REx-293 cell membrane assessed as ROS production by cell free assay in presence of NADPH; details: in the assay text read “T-REx-293 cell membrane” for “human PMN cell membrane”
T1 sequence (Q9NPH5 whole entry): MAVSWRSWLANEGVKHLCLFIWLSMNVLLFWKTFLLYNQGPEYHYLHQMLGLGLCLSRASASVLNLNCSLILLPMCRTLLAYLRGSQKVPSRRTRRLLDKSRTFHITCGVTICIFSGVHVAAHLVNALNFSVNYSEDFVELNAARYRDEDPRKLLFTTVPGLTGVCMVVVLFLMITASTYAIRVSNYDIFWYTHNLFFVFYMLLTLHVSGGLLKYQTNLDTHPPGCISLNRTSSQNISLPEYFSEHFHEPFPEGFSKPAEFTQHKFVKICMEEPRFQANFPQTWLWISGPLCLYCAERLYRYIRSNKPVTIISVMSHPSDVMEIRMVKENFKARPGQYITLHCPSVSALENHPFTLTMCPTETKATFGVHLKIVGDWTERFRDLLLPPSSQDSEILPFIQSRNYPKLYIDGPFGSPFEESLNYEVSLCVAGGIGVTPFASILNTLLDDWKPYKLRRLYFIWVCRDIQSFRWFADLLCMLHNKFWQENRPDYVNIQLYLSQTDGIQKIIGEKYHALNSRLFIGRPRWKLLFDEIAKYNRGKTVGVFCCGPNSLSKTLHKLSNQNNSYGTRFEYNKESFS
In short: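 hNOX4 T-REx-293 cells induced with tetracycline (1 μg/mL, 24 h), sonicated in sucrose/NaCl/EGTA PBS buffer pH 7.4, membranes taken from a sucrose gradient. NADPH-triggered ROS measured by Amplex Red/HRP in PBS, with compound at 1 nM–100 μM, 20 min at 37 °C. Ki by Cheng-Prusoff from ≥3 triplicate experiments.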

[2] = Intrinsic clearance in Sprague-Dawley rat liver microsomes assessed per mg of protein at 0.5 uM; assay type: ADME, Microsome
In short: (§1)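 Phase I stability assay in pooled liver microsomes (human: male and female; rat: male Sprague-Dawley). Microsomes at 0.5 mg/mL final in 0.1 M phosphate pH 7.4. Compound 0.5 μM final, 0.25% DMSO. Preincubated at 37 °C, reaction started with 1 mM NADPH. Sampled at 0, 5, 15, 30 and 45 min, with a 45 min minus-NADPH control. Methanol quench with internal standard, LC/MS-MS, intrinsic clearance calculated.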

[3] = Permeability across human Caco-2 cell membrane at 10 uM after 2 hrs; assay type: ADME, cell-based
In short: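 Caco-2 monolayers grown 20 days in DMEM, used when TEER >800 Ω·cm2. Dosed at 10 μM final in HBSS pH 6.5 with 1% DMSO, apical-to-basolateral and basolateral-to-apical. Incubated 2 h at 37 °C, both compartments sampled, LC-MS/MS with five-point calibration. Papp = (dQ/dt)/(C0A).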

[4] = Intrinsic clearance in human liver microsomes assessed as per mg of protein at 0.5 uM; assay type: ADME, Microsome; in short: as §1
[5] = AUC (infinity) in Sprague-Dawley rat at 10 mg/kg, po; assay type: ADME, organism-based; design: time infinity, dose 10 mg/kg, route oral; details: plasma
In short: (§2)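 Parallel design with six male rats: three given 5 mg/kg iv in EDPW (10% EtOH, 10% DMA, 30% PG, 50% water), three given 10 mg/kg orally in aqueous 0.5% CMC with 0.25% Tween 20. Carotid cannula blood sampled up to 24 h. Plasma levels by LC/MS/MS (LLOQ 1.00 ng/mL). Noncompartmental analysis.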

[6] = Oral bioavailability in Sprague-Dawley rat at 10 mg/kg; assay type: ADME, organism-based; details: in vivo
In short: (§3)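 Parallel design in male rats, three per group. Group 1: 5 mg/kg iv in EDPW (10% EtOH, 10% DMA, 30% PG, 50% water). Group 2: 10 mg/kg oral in aqueous 0.5% CMC with 0.25% Tween 20. Carotid cannula blood drawn up to 24 h. Plasma measured by LC/MS/MS (LLOQ 1.00 ng/mL), noncompartmental analysis.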

[7] = Cmax in Sprague-Dawley rat at 10 mg/kg, po; assay type: ADME, organism-based; design: dose 10 mg/kg, route oral; details: in vivo; in short: as §2
[8] = Tmax in Sprague-Dawley rat at 10 mg/kg, po; assay type: ADME, organism-based; design: dose 10 mg/kg, route oral; details: in vivo; in short: as §3
[9] = Half life in Sprague-Dawley rat at 10 mg/kg, po; assay type: ADME, organism-based; design: dose 10 mg/kg, route oral; details: in vivo; in short: as §2
[10] = AUC (infinity) in Sprague-Dawley rat at 5 mg/kg, iv; assay type: ADME, organism-based; design: time infinity, dose 5 mg/kg, route intravenous; details: plasma; in short: as §2
[11] = Cmax in Sprague-Dawley rat at 5 mg/kg, iv; assay type: ADME, organism-based; design: dose 5 mg/kg, route intravenous; details: in vivo; in short: as §2
[12] = Clearance in Sprague-Dawley rat at 10 mg/kg, po; assay type: ADME, organism-based; design: dose 10 mg/kg, route oral; details: in vivo; in short: as §2
[13] = Clearance in Sprague-Dawley rat at 5 mg/kg, iv; assay type: ADME, organism-based; design: dose 5 mg/kg, route intravenous; details: in vivo; in short: as §2
[14] = Volume of distribution at steady state in Sprague-Dawley rat at 5 mg/kg, iv; assay type: ADME, organism-based; design: dose 5 mg/kg, route intravenous; details: in vivo, read-out: Vdss; in short: as §3

Compound	Ki [1] [µM]	further results
CC(=O)n1c2cc(=O)n(Cc3cccnc3)c(C)c2c(=O)n1-c1ccccc1Cl	0.24	
COCCn1c(COc2ccc(F)cc2)c2c(=O)n(CCN3CCOCC3)[nH]c2cc1=O	0.153	microsomal CLint at 0.5 µM [2]: 45.3 µL/min/mg; Papp at 2 h, 10 µM [3]: 1.4 ×10⁻⁶ cm/s; microsomal CLint at 0.5 µM [4]: 45.1 µL/min/mg; AUC(0-inf) [5]: 109 ng·h/mL; bioavailability [6]: 6%; Cmax [7]: 132 ng/mL; Tmax [8]: 0.25 h; half-life [9]: 2.35 h; AUC(0-inf) [10]: 822 ng·h/mL; Cmax [11]: 4640 ng/mL; CL/F [12]: 1610 mL/min/kg; clearance [13]: 109 mL/min/kg; Vd [14]: 2.95 L/kg
Cc1c2c(=O)n(-c3ccc(F)cc3)[nH]c2cc(=O)n1Cc1ccccc1	0.878	
Cc1c2c(=O)n(-c3ccc(OCc4ccccc4)cc3)[nH]c2cc(=O)n1C	3.06	
Cc1c2c(=O)n(-c3ccccc3F)[nH]c2cc(=O)n1C	0.308	
Cc1c2c(=O)n(-c3nc4ccccc4s3)[nH]c2cc(=O)n1Cc1ccc(C(=O)O)cc1	4.22	
CC(=O)Nc1cccc(-n2[nH]c3cc(=O)n(C)c(C)c3c2=O)c1	0.328	
Cc1c2c(=O)n(-c3cccc(C#N)c3)[nH]c2cc(=O)n1C	0.293	
Cc1c2c(=O)n(-c3nc(-c4ccccc4)cs3)[nH]c2cc(=O)n1C	1.95	
Cc1c2c(=O)n(-c3ccccc3)[nH]c2cc(=O)n1CCc1ccccc1	5.23	
Cc1c2c(=O)n(-c3nc4ccccc4s3)n(Cc3ccccn3)c2cc(=O)n1CC1CCOC1 (configuration not stated)	> 30	
Cc1ccccc1-n1[nH]c2cc(=O)n(Cc3ccccn3)c(C)c2c1=O	0.173	
Cc1c2c(=O)n(-c3ccnc4cc(Cl)ccc34)[nH]c2cc(=O)n1Cc1ccccn1	0.458	
Cc1c2c(=O)n(Cc3ccc(F)cc3Cl)[nH]c2cc(=O)n1Cc1ccccn1	0.342	
Cc1c2c(=O)n(Cc3cc(Cl)ccc3Cl)[nH]c2cc(=O)n1Cc1ccccn1	0.218	
Cc1c2c(=O)n(-c3nc4ccccc4s3)[nH]c2cc(=O)n1N1CCOCC1	1.21	
Cc1c2c(=O)n(-c3ccccc3Cl)[nH]c2cc(=O)n1NC(=O)COc1ccc(F)cc1	0.218	
Cc1c2c(=O)n(C)[nH]c2cc(=O)n1C	2.18	
Cc1c2c(=O)n(-c3ccc(F)cc3Cl)[nH]c2cc(=O)n1C	0.213	
Cc1c2c(=O)n(-c3nc4ccccc4s3)n(Cc3ccccc3)c2cc(=O)n1CC1CCCO1 (configuration not stated)	> 30	
Cc1c2c(=O)n(-c3ccccc3Cl)[nH]c2cc(=O)n1C	0.215	microsomal CLint at 0.5 µM [2]: 49.3 µL/min/mg
Cc1c2c(=O)n(-c3cccc(Cl)c3)[nH]c2cc(=O)n1C	0.34	microsomal CLint at 0.5 µM [2]: 163 µL/min/mg
CC(=O)n1c2cc(=O)n(Cc3cccnc3)c(C)c2c(=O)n1-c1ccccc1	0.409	
Cc1c2c(=O)n(-c3nc4ccccc4s3)[nH]c2cc(=O)n1CCc1c[nH]c2ccccc12	1.84	
COc1cccc(N2CCN(Cc3c4c(=O)n(-c5ccccc5Cl)[nH]c4cc(=O)n3C)CC2)c1	0.065	microsomal CLint at 0.5 µM [2]: 121 µL/min/mg; microsomal CLint at 0.5 µM [4]: 57.9 µL/min/mg
Cc1c2c(=O)n(CCOc3ccc(Cl)cc3)[nH]c2cc(=O)n1Cc1ccccn1	0.326	
Cc1c2c(=O)n(-c3ccccc3)[nH]c2cc(=O)n1Cc1ccco1	9.49	
Cc1c2c(=O)n(-c3ccccc3Cl)[nH]c2cc(=O)n1Cc1cccc(N2CCOCC2)n1	0.236	microsomal CLint at 0.5 µM [2]: 71.6 µL/min/mg
Cc1c2c(=O)n(-c3ccccc3Cl)[nH]c2cc(=O)n1CC1CCCCC1	0.52	

— ChEMBL document CHEMBL1275350, “First in class, potent, and orally bioavailable NADPH oxidase isoform 4 (Nox4) inhibitors for the treatment of idiopathic pulmonary fibrosis” (J Med Chem, 2010)
